# Source: PubChem BioAssay (Sanford-Burnham Center for Chemical Genomics)
# HKDC1 inh = HKDC1 (human) hexokinase inhibition; Q2TB90; recombinant HKDC1, G6PDH/diaphorase resazurin coupled fluorescence; 0.16% of 340,000 active; inhibition, % at 20 µM; AID 493160;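 active = inhibition above about 35% when tested at 20 µM, limit read from the data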;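 also: plate controls were DMSO wells with enzyme for no effect and DMSO wells lacking enzyme for full effect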
# Target sequence (Q2TB90 whole entry, looked up): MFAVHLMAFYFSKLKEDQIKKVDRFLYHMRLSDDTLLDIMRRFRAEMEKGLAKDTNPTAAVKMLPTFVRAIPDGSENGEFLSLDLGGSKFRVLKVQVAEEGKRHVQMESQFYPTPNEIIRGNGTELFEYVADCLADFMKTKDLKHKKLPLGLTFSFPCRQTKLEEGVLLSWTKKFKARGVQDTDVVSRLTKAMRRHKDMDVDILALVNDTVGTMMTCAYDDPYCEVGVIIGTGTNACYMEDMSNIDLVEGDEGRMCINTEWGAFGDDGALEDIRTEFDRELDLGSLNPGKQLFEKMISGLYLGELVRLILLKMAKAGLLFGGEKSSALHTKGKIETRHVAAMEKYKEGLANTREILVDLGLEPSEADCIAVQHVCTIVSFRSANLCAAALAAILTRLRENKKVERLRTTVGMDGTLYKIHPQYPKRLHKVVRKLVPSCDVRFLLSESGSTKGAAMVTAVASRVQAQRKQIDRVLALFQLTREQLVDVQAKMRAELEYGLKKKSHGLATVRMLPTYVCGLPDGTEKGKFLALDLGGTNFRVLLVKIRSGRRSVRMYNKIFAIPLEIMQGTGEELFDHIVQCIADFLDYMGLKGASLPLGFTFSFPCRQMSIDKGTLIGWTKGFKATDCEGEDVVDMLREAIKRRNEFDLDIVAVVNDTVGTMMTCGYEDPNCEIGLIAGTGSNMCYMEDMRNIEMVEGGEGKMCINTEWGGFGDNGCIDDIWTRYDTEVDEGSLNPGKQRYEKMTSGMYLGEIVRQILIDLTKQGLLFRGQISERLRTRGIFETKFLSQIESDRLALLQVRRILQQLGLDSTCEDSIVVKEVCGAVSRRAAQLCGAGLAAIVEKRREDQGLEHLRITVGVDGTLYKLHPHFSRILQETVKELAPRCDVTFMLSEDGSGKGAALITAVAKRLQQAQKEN
#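 Assay system: recombinant HKDC1 hexokinase; detection: coupled resazurin fluorescence, excitation 525 nm, emission 613 nm; benchmarks: DMSO-plus-enzyme-mix negative control, buffer-substituted positive control; compound dosing: single 20 µM dose; schedule: 90 min at room temperature in dark; also added: glucose plus 1 mM ATP as hexokinase substrates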
# G6PDH counter = inhibits Leuconostoc G6PDH, flagging false hits in G6PDH-based assays. Purified L. mesenteroides G6PDH, diaphorase/resazurin coupled fluorescence, 45 min. inhibition, % at 5 µM. 0.12% of 200,000 active. AID 1020; in the data active = inhibition above about 50%
# PfGluPho inh = PfG6PD (Plasmodium falciparum) enzyme inhibition; PfGluPho enzyme, NADPH resazurin-diaphorase fluorescence; 0.78% of 350,000 active; inhibition, % at 20 µM;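 active = inhibition reaching at least a set limit at 20 µM in the primary screen, cut at about 59% in these data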;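 also: 0% = DMSO wells with substrate and 100% = DMSO wells lacking glucose-6-phosphate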
# Diaph inh CS = counter-screen for diaphorase-based assays: diaphorase inhibitors and chemical oxidizers; AID 1217; 0.69% of 190,000 active; inhibition, % at 20 µM; diaphorase resazurin-to-resorufin fluorescence, NADH, 16 min; bacterial (C. kluyveri) enzyme, not human;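 active = primary screen inhibition at 20 µM above a set limit, cut at about 50% in these data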;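 also: plate controls were DMSO with full reaction for no effect and wells lacking NADH for full effect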
#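 System: Diaphorase enzyme from Clostridium kluyveri | Amount: Enzyme working solution with 0.14 U/mL diaphorase | Benchmarks: No-NADH positive control and DMSO neutral control | Signal: Fluorescence of resorufin formed from resazurin, Ex 544/Em 590 nm | Schedule: 16-min room-temperature incubation before reading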
# PfGluPho conf = PfG6PD inhibition, single-dose confirmed. shares compounds with PfGluPho inh. recombinant PfGluPho, NADPH-diaphorase-resazurin fluorescence. AID 504753. 34% of 2,400 active. inhibition, % at 20 µM;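 active = inhibition of at least 50% at 20 µM in any single replicate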;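 also: 0% = DMSO with substrate and 100% = DMSO lacking glucose-6-phosphate substrate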
# Diaphorase 10uM = counter-screen for P. falciparum G6PD inhibitors: diaphorase inhibitors, oxidizers; shares compounds with PfGluPho inh; diaphorase-coupled resazurin reduction, fluorescence, NADPH 10 uM; inhibition, % at 20 µM; 39% of 820 active; AID 504862;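 active = average inhibition reaching 50% or more with the compound at 20 µM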;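 also: resorufin red fluorescence formed as diaphorase reduces resazurin using NADPH; 0% = DMSO with enzyme and 100% = DMSO without enzyme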
# Diaph ctr 30uM = diaphorase inhibition or oxidation at 30 uM NADPH; shares compounds with PfGluPho inh; Diaphorase/resazurin coupled assay, resorufin fluorescence; inhibition, % at 20 µM; 29% of 820 active; AID 504863;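 active = inhibition averaging 50% or more, tested at 20 µM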;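 also: 0% = DMSO with enzyme and 100% = DMSO wells lacking diaphorase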
# Starred values were filed as active, the others as inactive; · = not tested or not shown. An excerpt weighted towards active compounds, which were near 1.2% of everything screened.
SMILES,HKDC1 inh,G6PDH counter,PfGluPho inh,Diaph inh CS,PfGluPho conf,others
Cn1c2ccccc2c(=O)c2cc(C#Cc3cccc(N)c3)ccc21,0,·,62*,·,21,
O=c1c2ccccc2sn1-c1cc(S(=O)(=O)N2CCOCC2)ccc1N1CCCC1,-7,1,112*,4,107*,Diaphorase 10uM=-10;Diaph ctr 30uM=-7
CCCCCCn1c(=O)n2n(c1=O)[C@@H]1CN(S(=O)(=O)c3ccc(C)cc3)C[C@]1(O)[C@@H](OC(=O)NCc1ccccc1)C2,·,·,67*,·,-15,
CNS(=O)(=O)c1cccc(C(=O)NCC(c2cccs2)N2CCOCC2)c1 (centres undefined),-2,·,4,·,·,
CCN(CC)S(=O)(=O)c1ccc(=O)n(CC(=O)N2CCCc3cc(C)ccc32)c1,-4,·,-13,·,·,
CCOC(=O)NC(N(O)c1cccc(Cl)c1)C(Cl)(Cl)Cl (centres undefined),3,·,85*,·,18,
CCc1cccc(CC)c1NC(=O)CSc1nnc(C2CC2)n1C,-7,·,1,·,·,
CC1Sc2ccc(S(=O)(=O)CCC(=O)N3CCc4ccccc43)cc2NC1=O (centres undefined),-2,·,8,·,·,
Cc1cc(C)c2c(=O)n3c(nc2c1)C(Cc1ccccc1)NC(=O)c1cccnc1-3 (centres undefined),·,·,59*,·,4,
Cc1cccc(OCC(=O)N/N=C/c2cc([N+](=O)[O-])ccc2N2CCOCC2)c1,0,-1,118*,26,68*,Diaphorase 10uM=57*;Diaph ctr 30uM=59*
Cc1ccc(C(=O)N2CCC(Cc3ccccc3)CC2)cc1S(=O)(=O)N1CCOCC1,-1,·,3,·,·,
Cc1cc(NC(=O)CN2CCN(S(=O)(=O)c3ccc(Cl)cc3)CC2)no1,6,-1,3,9,·,
O=C(COc1ccccc1Cl)Nc1ccc(N2CCN(C(=O)c3ccccc3)CC2)cc1,-1,·,9,·,·,
Cc1ccc(NC(=O)c2ccc(Cl)c(N3C(=O)C=CC3=O)c2)cc1,2,-2,100*,4,100*,Diaphorase 10uM=-22;Diaph ctr 30uM=-7
CC(C)CSc1nc2c(c(=O)[nH]c(=O)n2C)n1CC(O)COc1cccc2ccccc12 (centres undefined),10,3,64*,13,29,
CC(=O)c1ccc(N2CCN(S(=O)(=O)c3ccc(-c4cnc(C5CC5)o4)cc3)CC2)cc1,1,·,1,·,·,
O=C(Nc1ccc(N2CCOCC2)c(Cl)c1)c1ccc2c(c1)OCCO2,-5,19,83*,·,44,
O=C(OCC(=O)N1CCc2ccccc21)c1ccc([N+](=O)[O-])o1,3,·,40,·,·,
Cc1cc(C(=O)O)ccc1-n1c(C)cc(/C=C(/C#N)C(=O)Nc2ccccc2)c1C,-4,0,8,8,·,
CC(=O)OCC1(C)CN(c2ccccc2)N(C(C)=O)C1=O (centres undefined),-2,0,47,23,·,
[O-]/[N+](=C\c1ccco1)c1ccc(Cl)cc1,-1,·,89*,·,62*,Diaphorase 10uM=38;Diaph ctr 30uM=13
O=S(=O)(Nc1cccc2ccccc12)c1ccccc1,12,·,34,·,·,
Cc1ccc2nc(SCC(=O)NC3CCCc4ccccc43)[nH]c2c1 (centres undefined),-4,8,75*,11,59*,Diaphorase 10uM=64*;Diaph ctr 30uM=42
CCN(Cc1cccs1)C(=O)CN1CCN(S(=O)(=O)c2ccc3c(c2)OCCCO3)CC1,5,·,-8,·,·,
CCOC(=O)CN(C(=O)CNC(=O)c1ccco1)C(C(=O)NC1CCCCC1)c1cccnc1 (centres undefined),2,·,12,·,·,
Oc1c(Cl)cc(Cl)cc1C=Nc1cc(C(F)(F)F)ccc1N1CCc2ccccc2C1,9,·,72*,·,-8,
Cc1noc(C)c1S(=O)(=O)N(C)C[C@H]1Oc2ccc(NC(=O)NC(C)C)cc2C(=O)N([C@H](C)CO)C[C@@H]1C,0,·,-13,·,·,
Cc1ccc(S(=O)(=O)N(CC(=O)NCc2ccccc2Cl)C(=O)N2CCN(C)CC2)cc1,-4,·,-17,·,·,
Cc1cc(C)c2sc(NC(=O)C3=COCCO3)nc2c1,4,·,75*,·,47*,Diaphorase 10uM=30;Diaph ctr 30uM=21
COCCSc1nnc(NC(=O)c2ccc3c(c2)OCO3)s1,-7,3,71*,-6,34,
